The results in this text go back to ChEMBL document CHEMBL4673246, “Directing Drugs to Bugs: Antibiotic-Carbohydrate Conjugates Targeting Biofilm-Associated Lectins of Pseudomonas aeruginosa” (J Med Chem, 2020).

Values after ≈ are worked out from the molar mass of the structure shown. A value given as a limit tells only on which side of the number the result lay.

In series [1] the test system is Pseudomonas aeruginosa. The experiment in a line: Antibacterial activity against Pseudomonas aeruginosa PAO1 assessed as growth inhibition after 18 to 20 hrs in presence of PMBN by broth microdilution assay. The class given is functional. Conditions: time 18-20 hrs. The method in brief:
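Broth microdilution per EUCAST guidelines in Müller-Hinton broth II (Ca2+/Mg2+ supplemented, pH 7.3). Colonies from overnight LB-agar plates were suspended to OD600 0.08–0.13, diluted 1:100, final inoculum 5 × 10^5 CFU/mL. PMBN at 2 μg/mL was added to the inoculum where indicated. Incubation 37 °C, 18–20 h. MIC was the lowest concentration with no visible growth. At least three independent experiments.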

Series [2] in a line: Inhibition of Pseudomonas aeruginosa PA14 LecB expressed in Escherichia coli BL21(DE3) cells incubated for 4 to 8 hrs by (N-(fluorescein-5-yl)-N'-(alpha-L-fucopyranosyl ethylene)thiocarbamide) reporter based fluorescence polarization assay.
The subject of series [3] is Pseudomonas aeruginosa. The experiment in a line: Antibacterial activity against Pseudomonas aeruginosa PA14 assessed as growth inhibition after 18 to 20 hrs by broth microdilution assay. The class given is functional. As to conditions: time 18-20 hrs. Put shortly:
(§1)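 Overnight LB-agar colonies suspended to OD600 0.08–0.13, diluted 1:100; final inoculum 5 × 10^5 CFU/mL. 37 °C, 18–20 h, humid. MIC = lowest concentration without visible growth; range from at least three independent experiments.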

For series [4], the system named is Pseudomonas aeruginosa. Description: Antibacterial activity against Pseudomonas aeruginosa PA14 harboring LecA deletion mutant assessed as growth inhibition after 18 to 20 hrs by broth microdilution assay. The class given is functional. As to conditions: time 18-20 hrs. Put shortly:
as §1

The test system of series [5] is Pseudomonas aeruginosa. The experiment in a line: Antibacterial activity against Pseudomonas aeruginosa PA14 harboring LecB deletion mutant assessed as growth inhibition after 18 to 20 hrs by broth microdilution assay. The class given is functional. As to conditions: time 18-20 hrs. Put shortly:
as §1

Series [6] deals with Escherichia coli. The experiment in a line: Antibacterial activity against Escherichia coli K-12 MG1655 assessed as growth inhibition after 18 to 20 hrs by broth microdilution assay. The class given is functional. Conditions: time 18-20 hrs. Put shortly: as §1
Series [7] can be described thus: Inhibition of Pseudomonas aeruginosa PAO1 LecB expressed in Escherichia coli BL21(DE3) cells incubated for 4 to 8 hrs by (N-(fluorescein-5-yl)-N'-(alpha-L-fucopyranosyl ethylene)thiocarbamide) reporter based fluorescence polarization assay.
The subject of series [8] is Pseudomonas aeruginosa. The experiment in a line: Antibacterial activity against Pseudomonas aeruginosa PAO1 assessed as growth inhibition after 18 to 20 hrs by broth microdilution assay. The class given is functional. As to conditions: time 18-20 hrs. The method in brief: as §1
Series [9] relates to Pseudomonas aeruginosa. The experiment in a line: Antibacterial activity against Pseudomonas aeruginosa PA14 assessed as growth inhibition after 18 to 20 hrs in presence of PMBN by broth microdilution assay. Type of series: functional. Conditions: time 18-20 hrs. Put shortly: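 Cation-supplemented Mueller-Hinton broth II; final inoculum 5 × 10^5 CFU/mL. Incubated at 37 °C for 18–20 h. MIC read visually as the lowest concentration without growth; at least three independent experiments.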

A short description of series [10]: Half life in human plasma at 40 uM measured up to 150 mins by LC-MS/MS analysis. Type of series: ADME, cell-free.
Series [11] can be described thus: Clearance in mouse liver microsomes. Type of series: ADME, Microsome.
A short description of series [12]: Cytotoxicity against HEK293 cells assessed as growth inhibition at 100 uM after 48 hrs by MTT assay relative to control. Conditions: human, read-out: GI. Type of series: cell-based. Put shortly: (§2)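 MTT assay: HEK293 or A549 cells seeded at 2 × 10^5 per well. Compounds (final DMSO 1%) were added 24 h after seeding. Living cell mass was read after 48 h.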
A short description of series [13]: Protein binding in human plasma at 1 uM measured up to 6 hrs by LC-MS/MS analysis. The class given is ADME, cell-free. Put shortly: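 Rapid equilibrium dialysis: human plasma diluted with PBS pH 7.4 on one side, PBS on the other, compound at 1 μM final. Shaken at 37 °C for 6 h. Sampled at 0, 5 and 6 h and quantified by LC-MS/MS. Binding calculated from the concentration difference between chambers. Warfarin as control.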

Series [14] can be described thus: Cytotoxicity against human A549 cells assessed as growth inhibition at 100 uM after 48 hrs by MTT assay relative to control. The class given is cell-based. As to conditions: read-out: GI. Put shortly: as §2
The test system of series [15] is Staphylococcus carnosus. Description: Antibacterial activity against Staphylococcus carnosus DSM 20501 assessed as growth inhibition after 18 to 20 hrs by broth microdilution assay. The class given is functional. As to conditions: time 18-20 hrs. The method in brief: as §1
A short description of series [16]: Clearance in human liver microsomes. The class given is ADME, Microsome.
The test system of series [17] is Escherichia coli. The experiment in a line: Antibacterial activity against Escherichia coli DSM 1116 assessed as growth inhibition after 18 to 20 hrs by broth microdilution assay. Type of series: functional. Conditions: time 18-20 hrs. The method in brief:
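Broth microdilution per EUCAST guidelines in Müller-Hinton broth II (Ca2+/Mg2+ supplemented, pH 7.3). Test range 128 to 0.125 μg/mL, from DMSO stocks. Colonies from overnight LB-agar plates were suspended to OD600 0.08–0.13, diluted 1:100, final inoculum 5 × 10^5 CFU/mL. PMBN at 2 μg/mL was added to the inoculum where indicated. Incubation 37 °C, 18–20 h. MIC was the lowest concentration with no visible growth. At least three independent experiments.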

Series [18] deals with DNA gyrase (Escherichia coli, UniProt P0AES4+P0AES6). The experiment in a line: Inhibition of Escherichia coli DNA gyrase using relaxed PBR322 plasmid DNA as substrate incubated for 30 mins by ethidium bromide staining based agarose gel electrophoresis method. Type of series: protein-complex assay. The method in brief:
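E. coli gyrase supercoiling kit. Relaxed pBR322 plus 1 U gyrase per reaction, compound serially diluted in 5% DMSO; 30 min at 37 °C. Stopped with STE buffer and CHCl3/isoamyl alcohol; 1% agarose gel, ethidium bromide stain. Supercoiled band intensity fitted with a four-parameter model, bottom fixed at 0, for IC50; at least three experiments.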

For `C[C@@H]1O[C@H](CNS(=O)(=O)c2ccc(CCn3cc(CN4CCN(c5cc6c(cc5F)c(=O)c(C(=O)O)cn6C5CC5)CC4)nn3)s2)[C@@H](O)[C@H](O)[C@@H]1O`, the MIC is 32 µg/mL in series [1]; 64 µg/mL (≈ 84 µM) in series [3]; at least 64 µg/mL in [4]; 64 µg/mL (≈ 84 µM) in series [5]; 8 µg/mL (≈ 10.5 µM) in [6]; at least 64 µg/mL in series [8]. In addition, the minimum inhibitory concentration (MIC) in [9] is 64 µg/mL; in series [15] it was at least 64 µg/mL; in series [17], 16 µg/mL (≈ 21 µM). For the same compound, the values for the half-inhibitory concentration (IC50) in [2] and in series [7] were 2.24 µM and 2.37 µM, respectively. For the same compound, in series [10], the half-life at […], 40 µM was above 2.5 h. Moreover, the results for the microsomal CLint in [11] and in [16] were 10 µL/min/mg and 15 µL/min/mg, respectively. Also, the inhibition at 48 h, 100 µM is 11% in series [12] and -9% in [14]. The compound also displayed a PPB in series [13] of 75%.

In turn, `C#CCN1CCN(c2cc3c(cc2F)c(=O)c(C(=O)O)cn3C2CC2)CC1` showed a 50% inhibitory concentration (IC50) in [18] of 0.7 µM. The MIC was determined as 1 µg/mL in series [1], 2 µg/mL (≈ 5.41 µM) in series [3], 4 µg/mL (≈ 10.8 µM) in series [8] and 0.025 µg/mL in series [9].
